For test [1], the target named is T1, Muscarinic acetylcholine receptor M2 (Homo sapiens, UniProt P08172).
T1 sequence (P08172 whole entry): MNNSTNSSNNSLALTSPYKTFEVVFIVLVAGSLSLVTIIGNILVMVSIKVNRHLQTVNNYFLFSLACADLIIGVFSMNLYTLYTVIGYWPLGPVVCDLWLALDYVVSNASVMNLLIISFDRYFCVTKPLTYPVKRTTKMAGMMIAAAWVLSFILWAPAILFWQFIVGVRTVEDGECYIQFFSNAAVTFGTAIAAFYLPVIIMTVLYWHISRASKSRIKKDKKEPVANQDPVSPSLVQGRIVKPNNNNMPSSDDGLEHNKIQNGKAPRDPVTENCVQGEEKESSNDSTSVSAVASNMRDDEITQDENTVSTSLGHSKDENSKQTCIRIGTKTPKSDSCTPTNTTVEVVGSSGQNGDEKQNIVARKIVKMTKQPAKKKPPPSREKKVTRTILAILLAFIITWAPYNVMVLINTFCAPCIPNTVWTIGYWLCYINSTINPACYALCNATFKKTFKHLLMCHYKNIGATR
The experiment in a line: Displacement of [3H]-QNB from human muscarinic M2 receptor expressed in stable CHO-K1 cells incubated for 120 mins by radioligand competition binding assay. Format: cell-based. On the technique in general: Loss of bound radioactivity is the signal in a displacement assay; it reports binding, not function.

In test [2] the target is T2, Muscarinic acetylcholine receptors; M2 & M3 (Homo sapiens) (UniProt P20309+P08172). Nature of the test: Selectivity ratio of Ki for human muscarinic M3 receptor expressed in stable CHO-K1 cells to Ki for human muscarinic M2 receptor expressed in stable CHO-K1 cells. Format: cell-based.
Test [3] deals with T3, Muscarinic acetylcholine receptor M2 and M5 (Homo sapiens) (UniProt P08172+P08912). The experiment in a line: Selectivity ratio of Ki for human muscarinic M5 receptor expressed in stable CHO-K1 cells to Ki for human muscarinic M2 receptor expressed in stable CHO-K1 cells. Format: cell-based.
Test [4] has as its target T4, Muscarinic acetylcholine receptor M1 (Homo sapiens, UniProt P11229).
T4 sequence (P11229 whole entry): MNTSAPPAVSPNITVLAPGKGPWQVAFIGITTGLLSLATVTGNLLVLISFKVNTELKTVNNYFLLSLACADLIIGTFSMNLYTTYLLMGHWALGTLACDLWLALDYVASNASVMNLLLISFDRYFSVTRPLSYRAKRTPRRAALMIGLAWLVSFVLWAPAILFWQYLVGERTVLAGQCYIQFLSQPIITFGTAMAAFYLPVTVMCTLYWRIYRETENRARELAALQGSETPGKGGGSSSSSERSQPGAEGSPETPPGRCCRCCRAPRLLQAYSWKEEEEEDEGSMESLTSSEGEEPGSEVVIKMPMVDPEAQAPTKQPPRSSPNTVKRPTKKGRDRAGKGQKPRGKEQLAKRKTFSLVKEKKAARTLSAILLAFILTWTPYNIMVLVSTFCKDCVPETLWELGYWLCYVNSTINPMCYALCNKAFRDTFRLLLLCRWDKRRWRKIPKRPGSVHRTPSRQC
Nature of the test: Displacement of [3H]-NMS from muscarinic M1 receptor (unknown origin) expressed in mouse A9L cells after 60 mins by scintillation counting method. Format: cell-based.

Test [5] concerns the target T5, Muscarinic acetylcholine receptor M2 (Rattus norvegicus, UniProt P10980).
T5 sequence (P10980 whole entry): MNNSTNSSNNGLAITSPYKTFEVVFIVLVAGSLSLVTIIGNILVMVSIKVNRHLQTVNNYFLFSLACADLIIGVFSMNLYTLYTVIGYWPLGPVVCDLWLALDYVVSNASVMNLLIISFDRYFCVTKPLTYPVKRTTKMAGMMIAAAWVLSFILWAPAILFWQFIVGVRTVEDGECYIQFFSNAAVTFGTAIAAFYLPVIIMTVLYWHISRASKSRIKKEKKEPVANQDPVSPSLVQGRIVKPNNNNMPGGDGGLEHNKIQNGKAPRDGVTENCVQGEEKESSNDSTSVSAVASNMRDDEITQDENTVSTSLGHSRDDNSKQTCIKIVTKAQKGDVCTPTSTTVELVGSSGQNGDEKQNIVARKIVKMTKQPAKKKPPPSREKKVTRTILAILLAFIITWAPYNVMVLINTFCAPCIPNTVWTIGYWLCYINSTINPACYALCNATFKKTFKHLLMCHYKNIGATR
Nature of the test: Displacement of [3H]-NMS from rat heart muscarinic M2 receptor after 60 mins by scintillation counting method.

Test [6] concerns the target T6, Muscarinic acetylcholine receptor M3 (Homo sapiens, UniProt P20309). The experiment in a line: Displacement of [3H]-NMS from muscarinic M3 receptor (unknown origin) expressed in mouse A9L cell membranes after 60 mins by scintillation counting method.
Test [7] is described as follows: Displacement of [3H]-NMS from muscarinic M4 receptor in mouse/rat NG108-15 cells after 60 mins by scintillation counting method. Type of test: cell-based.
A short description of test [8]: Selectivity ratio of Ki for muscarinic M1 receptor (unknown origin) expressed in mouse A9L cell membranes to Ki for rat heart muscarinic M2 receptor. Format: cell-based.
Test [9] can be described thus: Selectivity ratio of Ki for muscarinic M3 receptor (unknown origin) expressed in mouse A9L cell membranes to Ki for rat heart muscarinic M2 receptor. Type of test: cell-based.
The nature of test [10]: Selectivity ratio of Ki for muscarinic M4 receptor in mouse/rat NG108-15 cells to Ki for rat heart muscarinic M2 receptor. Format: cell-based.
Test [11] addresses T1, Muscarinic acetylcholine receptor M2. Nature of the test: Binding affinity to muscarinic M2 receptor (unknown origin) expressed in CHO cells. Format: cell-based. In short, it runs like this:
(§1)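 [3H]NMS competition binding on intact CHO-hMxR cells in L15 medium with 1% BSA, 3 h at 22 ± 1 °C with gentle shaking. [3H]NMS was 0.2 nM (M1, M2, M3), 0.1 nM (M4) or 0.3 nM (M5). […] Cells were lysed in urea/acetic acid/Triton and counted by liquid scintillation. Ki from Cheng-Prusoff. Triplicates, ≥3 experiments.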

In test [12] the target is T4, Muscarinic acetylcholine receptor M1. Nature of the test: Binding affinity to muscarinic M1 receptor (unknown origin) expressed in CHO cells. Format: cell-based. In short, it runs like this: as §1
Test [13] addresses T6, Muscarinic acetylcholine receptor M3. The experiment in a line: Binding affinity to muscarinic M3 receptor (unknown origin) expressed in CHO cells. Format: cell-based. The method, boiled down: as §1
In test [14] the target is T7, Muscarinic acetylcholine receptor M4 (Homo sapiens, UniProt P08173).
T7 sequence (P08173 whole entry): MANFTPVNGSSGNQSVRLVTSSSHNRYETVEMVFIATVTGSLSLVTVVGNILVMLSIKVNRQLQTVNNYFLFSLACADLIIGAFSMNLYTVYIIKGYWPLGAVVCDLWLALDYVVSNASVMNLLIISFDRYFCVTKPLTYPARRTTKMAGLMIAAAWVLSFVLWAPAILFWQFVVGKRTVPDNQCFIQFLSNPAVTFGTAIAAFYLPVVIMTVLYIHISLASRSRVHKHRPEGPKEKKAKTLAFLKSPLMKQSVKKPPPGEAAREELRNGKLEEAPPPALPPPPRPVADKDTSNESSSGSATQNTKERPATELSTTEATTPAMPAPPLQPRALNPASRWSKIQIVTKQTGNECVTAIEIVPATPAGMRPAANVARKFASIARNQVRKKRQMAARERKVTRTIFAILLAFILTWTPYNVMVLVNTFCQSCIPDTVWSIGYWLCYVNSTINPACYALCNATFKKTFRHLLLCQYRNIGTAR
Nature of the test: Binding affinity to muscarinic M4 receptor (unknown origin) expressed in CHO cells. Type of test: cell-based. In short, it runs like this: as §1

The target of test [15] is T8, Muscarinic acetylcholine receptor M5 (Homo sapiens, UniProt P08912).
T8 sequence (P08912 whole entry): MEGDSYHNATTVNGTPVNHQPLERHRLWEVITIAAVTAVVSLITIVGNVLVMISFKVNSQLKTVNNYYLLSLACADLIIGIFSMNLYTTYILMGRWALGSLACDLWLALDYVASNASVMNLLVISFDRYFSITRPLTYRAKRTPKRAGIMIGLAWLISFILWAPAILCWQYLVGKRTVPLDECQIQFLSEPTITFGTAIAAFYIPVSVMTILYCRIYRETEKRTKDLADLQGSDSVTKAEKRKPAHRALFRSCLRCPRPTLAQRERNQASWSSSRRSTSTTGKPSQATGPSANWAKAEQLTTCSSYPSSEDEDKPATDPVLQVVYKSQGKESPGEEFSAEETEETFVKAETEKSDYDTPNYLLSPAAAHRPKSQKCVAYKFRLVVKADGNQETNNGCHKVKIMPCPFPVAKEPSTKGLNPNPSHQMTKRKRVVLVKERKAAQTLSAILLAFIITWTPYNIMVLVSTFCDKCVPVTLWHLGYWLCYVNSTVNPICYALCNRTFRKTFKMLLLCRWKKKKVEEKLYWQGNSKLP
The experiment in a line: Binding affinity to muscarinic M5 receptor (unknown origin) expressed in CHO cells. Type of test: cell-based. The method, boiled down:
as §1

For test [16], the target named is Muscarinic acetylcholine receptors; M1 & M2 (Homo sapiens) (UniProt P11229+P08172). Nature of the test: Selectivity ratio of Ki for muscarinic M1 receptor (unknown origin) expressed in CHO cells to Ki for muscarinic M2 receptor (unknown origin) expressed in CHO cells. Type of test: cell-based. The method, boiled down: (§2)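 Ratio of mean Ki values. Each Ki came from an individual [3H]NMS competition experiment at the given CHO-hMxR subtype, converting IC50 to Ki by Cheng-Prusoff before averaging.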

The target of test [17] is T2, Muscarinic acetylcholine receptors; M2 & M3 (Homo sapiens). The experiment in a line: Selectivity ratio of Ki for muscarinic M3 receptor (unknown origin) expressed in CHO cells to Ki for muscarinic M2 receptor (unknown origin) expressed in CHO cells. Type of test: cell-based. The method, boiled down: as §2
The target in test [18] is Muscarinic acetylcholine receptor M2 and M4 (Homo sapiens) (UniProt P08173+P08172). The experiment in a line: Selectivity ratio of ki for muscarinic M4 receptor (unknown origin) expressed in CHO cells to muscarinic M2 receptor (unknown origin) expressed in CHO cells. Format: cell-based. In short, it runs like this:
as §2

For test [19], the target named is T3, Muscarinic acetylcholine receptor M2 and M5 (Homo sapiens). The experiment in a line: Selectivity ratio of ki for muscarinic M5 receptor (unknown origin) expressed in CHO cells to muscarinic M2 receptor (unknown origin) expressed in CHO cells. Type of test: cell-based. The method, boiled down: as §2
The target in test [20] is T4, Muscarinic acetylcholine receptor M1. The experiment in a line: Displacement of [3H]-NMS from human muscarinic M1 receptor expressed in CHO-K1 cells by scintillation counting method. Type of test: cell-based. The method, boiled down: as §1
Test [21] concerns the target T1, Muscarinic acetylcholine receptor M2. Nature of the test: Displacement of [3H]-NMS from human muscarinic M2 receptor expressed in CHO-K1 cells by scintillation counting method. Type of test: cell-based. The method, boiled down: as §1
Test [22] addresses T6, Muscarinic acetylcholine receptor M3. Nature of the test: Displacement of [3H]-NMS from human muscarinic M3 receptor expressed in CHO-K1 cells by scintillation counting method. Type of test: cell-based. The method, boiled down: as §1
For test [23], the target named is T7, Muscarinic acetylcholine receptor M4. The experiment in a line: Displacement of [3H]-NMS from human muscarinic M4 receptor expressed in CHO-K1 cells by scintillation counting method. Type of test: cell-based. In short, it runs like this: as §1
Test [24] concerns the target T8, Muscarinic acetylcholine receptor M5. The experiment in a line: Displacement of [3H]-NMS from human muscarinic M5 receptor expressed in CHO-K1 cells by scintillation counting method. Format: cell-based. The method, boiled down:
as §1

This is an account of results in ChEMBL document CHEMBL4396879, “Conjugation of Short Peptides to Dibenzodiazepinone-Type Muscarinic Acetylcholine Receptor Ligands Determines M2R Selectivity” (J Med Chem, 2019).

The structures appear in SMILES notation.

T6 sequence (P20309 whole entry): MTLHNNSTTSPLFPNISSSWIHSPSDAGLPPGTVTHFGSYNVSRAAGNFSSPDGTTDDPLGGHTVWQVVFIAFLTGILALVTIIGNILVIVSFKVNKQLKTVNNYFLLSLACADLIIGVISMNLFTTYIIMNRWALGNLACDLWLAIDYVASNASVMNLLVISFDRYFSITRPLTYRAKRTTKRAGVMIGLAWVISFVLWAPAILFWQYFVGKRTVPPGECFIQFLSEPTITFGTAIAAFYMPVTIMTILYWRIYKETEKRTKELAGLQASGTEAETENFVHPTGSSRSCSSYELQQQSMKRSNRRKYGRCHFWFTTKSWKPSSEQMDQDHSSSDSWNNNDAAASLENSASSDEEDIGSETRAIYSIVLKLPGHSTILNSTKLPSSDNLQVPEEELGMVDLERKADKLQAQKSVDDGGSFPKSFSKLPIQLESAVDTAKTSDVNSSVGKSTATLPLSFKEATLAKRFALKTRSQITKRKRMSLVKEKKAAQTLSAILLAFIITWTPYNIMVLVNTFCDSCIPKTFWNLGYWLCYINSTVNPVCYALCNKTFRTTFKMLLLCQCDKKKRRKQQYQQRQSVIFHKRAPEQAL
T2 sequence (P20309 whole entry, looked up, one chain of several): as the sequence (P20309 whole entry) above

For `Cc1ccccc1C(=O)N1CCC(N2CCC(Cc3ccc(S(=O)(=O)c4cccc(Cl)c4)cc3)CC2)CC1`, in [1], affinity was put at a Ki of 2.69 nM. Besides, the Ratio Ki is 172 in test [2] and 48 in test [3].
`CCN(CC)CCCCC1CCN(CC(=O)N2c3ccccc3NC(=O)c3ccccc32)CC1`: the Ki – broadly, the equilibrium dissociation constant of an inhibitor or competing ligand from its target – in test [4] is 3.98 nM; in [5], 0.316 nM; in test [6], 10 nM. Moreover, the pKi (as a rule, −log10 of the Ki, conventionally taken in molar units) in test [7] was 8.7. In addition, the Ratio Ki worked out at 13 in test [8], 37 in test [9] and 7 in test [10].
With `CCCC(C)(C)C(=O)N(CC)CCCC1CCN(CC(=O)N2c3ccccc3NC(=O)c3ccccc32)CC1`, the Ki is 7.94 nM in test [11]; 316 nM in test [12]; 398 nM in test [13]; 50.1 nM in test [14]; 316 nM in test [15]. Besides, the Ratio Ki in test [16] came to 40; in [17], 50; in test [18] it was 6.3; in test [19], 40.
On to `CCCC(C)(C)C(=O)N(CC)CCCC1CCN(CC(=O)N2c3ccc(Cl)cc3C(=O)Nc3cccnc32)CC1`, for which the Ratio Ki amounted to 26 in test [2] and 48 in [3]. Further, the Ki is 1070 nM in test [20]; 30.2 nM in test [21]; 776 nM in [22]; 174 nM in [23]; 1450 nM in test [24].
